As usually defined, the IC50 is the concentration that inhibits the measured activity by half. In general, bioavailability refers to dose-corrected exposure relative to a reference, in per cent.

Data on one compound can be found in ChEMBL document CHEMBL5705905, “Pharmacological targeting of kinases MST1 and MST2 augments tissue repair and regeneration” (Sci Transl Med, 2016).

Calls of active or inactive are those of the source. The calls are words filed in the database; no cut-off is given here.

The target in data set [1] is Serine/threonine-protein kinase DCLK1 (Homo sapiens, UniProt O15075). As to the kind of experiment: Inhibition of DCAMKL1 (unknown origin) in presence of ATP by enzymatic assay.
Data set [2] has as its target Mitogen-activated protein kinase 3 (Homo sapiens) (UniProt P27361). Description: Inhibition of ERK1 (unknown origin) assessed as remaining activity at 1 uM by Kinome scan method relative to control.
Data set [3] concerns the target Mitogen-activated protein kinase kinase kinase 2 (Homo sapiens, UniProt Q9Y2U5). Description: Inhibition of MAP3K2 (unknown origin) in presence of ATP by enzymatic assay.
Data set [4] deals with Phosphatidylinositol 4,5-bisphosphate 3-kinase catalytic subunit alpha isoform (Homo sapiens), P42336 [E542K]. As to the kind of experiment: Inhibition of PIK3CA E542K mutant (unknown origin) assessed as remaining activity at 1 uM by Kinome scan method relative to control.
Data set [5] has as its target Ephrin type-A receptor 1 (Homo sapiens) (UniProt P21709). As to the kind of experiment: Inhibition of EPHA1 (unknown origin) assessed as remaining activity at 1 uM by Kinome scan method relative to control.
In data set [6] the target is TGF-beta receptor type-1 (Homo sapiens) (UniProt P36897). Description: Inhibition of TGFBR1 (unknown origin) assessed as remaining activity at 1 uM by Kinome scan method relative to control.
For data set [7], the target named is Serine/threonine-protein kinase WNK1 (Homo sapiens) (UniProt Q9H4A3). As to the kind of experiment: Inhibition of WNK1 (unknown origin) assessed as remaining activity at 1 uM by Kinome scan method relative to control.
Data set [8] has as its system Mast/stem cell growth factor receptor Kit (Homo sapiens), P10721 [V559D,V654A]. Description: Inhibition of KIT V559D/V654A mutant (unknown origin) assessed as remaining activity at 1 uM by Kinome scan method relative to control.
For data set [9], the target named is Calcium/calmodulin-dependent protein kinase kinase 2 (Homo sapiens) (UniProt Q96RR4). Description: Inhibition of CAMKK2 (unknown origin) assessed as remaining activity at 1 uM by Kinome scan method relative to control. A digest of the protocol:
(§1)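 Active-site-dependent competition-binding profiling (KINOMEscan) at 1 μM against a 468-kinase panel; compound supplied from a 10 mM DMSO stock. Read-out is ctrl% = (test signal − positive control signal)/(negative control signal − positive control signal) × 100. DMSO is the negative control (100%) and a control compound the positive control (0%). Lower ctrl% means tighter binding.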

For data set [10], the target named is Serine/threonine-protein kinase DCLK2 (Homo sapiens) (UniProt Q8N568). Description: Inhibition of DCAMKL2 (unknown origin) assessed as remaining activity at 1 uM by Kinome scan method relative to control.
For data set [11], the target named is Activin receptor type-1 (Homo sapiens) (UniProt Q04771). As to the kind of experiment: Inhibition of ACVR1 (unknown origin) assessed as remaining activity at 1 uM by Kinome scan method relative to control. The gist of the method: (§2)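 Active-site-dependent competition-binding (KINOMEscan) panel of 468 kinases, test compound at 1 μM (from a 10 mM DMSO stock). Read-out is ctrl% = (test signal − positive control signal)/(negative control signal − positive control signal) × 100. DMSO is the negative control (100%) and a control compound is the positive control (0%). Lower ctrl% means tighter binding.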

Data set [12] addresses STE20-like serine/threonine-protein kinase (Homo sapiens) (UniProt Q9H2G2). Description: Inhibition of SLK (unknown origin) assessed as remaining activity at 1 uM by Kinome scan method relative to control.
For data set [13], the system named is Receptor-type tyrosine-protein kinase FLT3 (Homo sapiens), P36888 [UNDEFINED MUTATION]. As to the kind of experiment: Inhibition of FLT3 ITD mutant (unknown origin) assessed as remaining activity at 1 uM by Kinome scan method relative to control.
The test system of data set [14] is Mus musculus. Description: In vivo inhibition of MST1/2 in wild-type Mst1fl/fl Mst2fl/fl mouse assessed as high number in nuclear YAP-positive cells at 1 mg/kg, ip administrated daily for 7 days by immunohistochemical staining. Type of data set: functional, organism-based. The conditions noted are these: Liver, time 7.0 day.
In data set [15] the test system is Mus musculus. Description: Protection against APAP induced liver injury in mouse assessed as continual expansion of centrilobular necrotic lesions at 1 mg/kg, ip administered at 1.5 hrs by TUNEL staining. Type of data set: functional, organism-based.
For data set [16], the target named is T1, Serine/threonine-protein kinase 4 (Homo sapiens, UniProt Q13043).
T1 sequence (Q13043 whole entry): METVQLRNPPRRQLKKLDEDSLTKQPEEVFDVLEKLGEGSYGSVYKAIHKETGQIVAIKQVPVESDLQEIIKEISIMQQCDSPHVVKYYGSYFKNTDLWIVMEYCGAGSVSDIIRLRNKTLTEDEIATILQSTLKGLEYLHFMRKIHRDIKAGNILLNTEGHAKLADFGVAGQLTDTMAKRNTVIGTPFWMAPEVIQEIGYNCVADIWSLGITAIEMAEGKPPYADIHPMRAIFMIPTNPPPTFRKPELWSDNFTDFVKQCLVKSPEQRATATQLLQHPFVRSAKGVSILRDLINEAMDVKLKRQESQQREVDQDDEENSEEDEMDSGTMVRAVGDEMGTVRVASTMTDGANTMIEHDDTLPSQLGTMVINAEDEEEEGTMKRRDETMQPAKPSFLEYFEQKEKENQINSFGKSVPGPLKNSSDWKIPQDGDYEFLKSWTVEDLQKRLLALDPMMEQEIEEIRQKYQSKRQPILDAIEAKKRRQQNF
Description: Inhibition of recombinant His-tagged full-length MST1 (unknown origin) expressing in Escherichia coli assessed as MOB1a phosphorylation level incubated for 30 min in the presence of 30 uM ATP by immunoblot analysis. Background: Immunoblotting shows a protein as a band on a membrane.

For data set [17], the target named is Ribosomal protein S6 kinase alpha-5 (Homo sapiens) (UniProt O75582). As to the kind of experiment: Inhibition of C-terminal kinase domain RPS6KA5 (unknown origin) assessed as remaining activity at 1 uM by Kinome scan method relative to control. A digest of the protocol:
as §2

Data set [18] is described as follows: Oral bioavailability in male Sprague-Dawley rat at 10 mg/kg measured for 24 hrs by LC-MS/MS analysis. The class given is ADME, organism-based. The note with it: in vivo.
The subject of data set [19] is Epidermal growth factor receptor (Homo sapiens), P00533 [UNDEFINED MUTATION]. Description: Inhibition of EGFR L747-T751del/Sins mutant (unknown origin) assessed as remaining activity at 1 uM by Kinome scan method relative to control.
For data set [20], the target named is Cyclin-dependent kinase 13 (Homo sapiens) (UniProt Q14004). Description: Inhibition of CDC2L5 (unknown origin) assessed as remaining activity at 1 uM by Kinome scan method relative to control. A digest of the protocol: as §1
Another data set deals with Aurora kinase B (Homo sapiens, UniProt Q96GD4). As to the kind of experiment: Inhibition of AURKB (unknown origin) assessed as remaining activity at 1 uM by Kinome scan method relative to control. A digest of the protocol:
as §2

In data set [21] the target is Serine/threonine-protein kinase/endoribonuclease IRE1 (Homo sapiens) (UniProt O75460). As to the kind of experiment: Inhibition of ERN1 (unknown origin) assessed as remaining activity at 1 uM by Kinome scan method relative to control.
Data set [22] concerns the target Fibroblast growth factor receptor 4 (Homo sapiens) (UniProt P22455). Description: Inhibition of FGFR4 (unknown origin) assessed as remaining activity at 1 uM by Kinome scan method relative to control.

Calcium/calmodulin-dependent protein kinase kinase 2 (Homo sapiens), sequence (Q96RR4 2-588 limits assumed): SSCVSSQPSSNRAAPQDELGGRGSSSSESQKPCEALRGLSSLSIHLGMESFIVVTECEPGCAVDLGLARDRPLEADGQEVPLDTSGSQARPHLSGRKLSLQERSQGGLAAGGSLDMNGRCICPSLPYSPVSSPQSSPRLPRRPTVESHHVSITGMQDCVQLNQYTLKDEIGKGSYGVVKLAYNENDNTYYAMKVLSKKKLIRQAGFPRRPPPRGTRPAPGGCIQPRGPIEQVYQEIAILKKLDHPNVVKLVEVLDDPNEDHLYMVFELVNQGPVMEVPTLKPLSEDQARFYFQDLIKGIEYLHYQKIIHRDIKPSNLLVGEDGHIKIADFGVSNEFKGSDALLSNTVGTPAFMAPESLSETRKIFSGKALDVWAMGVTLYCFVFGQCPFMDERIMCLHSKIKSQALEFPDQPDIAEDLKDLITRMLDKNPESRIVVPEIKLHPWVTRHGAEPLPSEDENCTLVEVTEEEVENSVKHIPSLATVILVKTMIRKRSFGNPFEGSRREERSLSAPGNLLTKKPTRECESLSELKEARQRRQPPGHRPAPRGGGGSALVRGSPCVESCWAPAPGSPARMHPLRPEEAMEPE
Cyclin-dependent kinase 13 (Homo sapiens), sequence (Q14004 whole entry, looked up): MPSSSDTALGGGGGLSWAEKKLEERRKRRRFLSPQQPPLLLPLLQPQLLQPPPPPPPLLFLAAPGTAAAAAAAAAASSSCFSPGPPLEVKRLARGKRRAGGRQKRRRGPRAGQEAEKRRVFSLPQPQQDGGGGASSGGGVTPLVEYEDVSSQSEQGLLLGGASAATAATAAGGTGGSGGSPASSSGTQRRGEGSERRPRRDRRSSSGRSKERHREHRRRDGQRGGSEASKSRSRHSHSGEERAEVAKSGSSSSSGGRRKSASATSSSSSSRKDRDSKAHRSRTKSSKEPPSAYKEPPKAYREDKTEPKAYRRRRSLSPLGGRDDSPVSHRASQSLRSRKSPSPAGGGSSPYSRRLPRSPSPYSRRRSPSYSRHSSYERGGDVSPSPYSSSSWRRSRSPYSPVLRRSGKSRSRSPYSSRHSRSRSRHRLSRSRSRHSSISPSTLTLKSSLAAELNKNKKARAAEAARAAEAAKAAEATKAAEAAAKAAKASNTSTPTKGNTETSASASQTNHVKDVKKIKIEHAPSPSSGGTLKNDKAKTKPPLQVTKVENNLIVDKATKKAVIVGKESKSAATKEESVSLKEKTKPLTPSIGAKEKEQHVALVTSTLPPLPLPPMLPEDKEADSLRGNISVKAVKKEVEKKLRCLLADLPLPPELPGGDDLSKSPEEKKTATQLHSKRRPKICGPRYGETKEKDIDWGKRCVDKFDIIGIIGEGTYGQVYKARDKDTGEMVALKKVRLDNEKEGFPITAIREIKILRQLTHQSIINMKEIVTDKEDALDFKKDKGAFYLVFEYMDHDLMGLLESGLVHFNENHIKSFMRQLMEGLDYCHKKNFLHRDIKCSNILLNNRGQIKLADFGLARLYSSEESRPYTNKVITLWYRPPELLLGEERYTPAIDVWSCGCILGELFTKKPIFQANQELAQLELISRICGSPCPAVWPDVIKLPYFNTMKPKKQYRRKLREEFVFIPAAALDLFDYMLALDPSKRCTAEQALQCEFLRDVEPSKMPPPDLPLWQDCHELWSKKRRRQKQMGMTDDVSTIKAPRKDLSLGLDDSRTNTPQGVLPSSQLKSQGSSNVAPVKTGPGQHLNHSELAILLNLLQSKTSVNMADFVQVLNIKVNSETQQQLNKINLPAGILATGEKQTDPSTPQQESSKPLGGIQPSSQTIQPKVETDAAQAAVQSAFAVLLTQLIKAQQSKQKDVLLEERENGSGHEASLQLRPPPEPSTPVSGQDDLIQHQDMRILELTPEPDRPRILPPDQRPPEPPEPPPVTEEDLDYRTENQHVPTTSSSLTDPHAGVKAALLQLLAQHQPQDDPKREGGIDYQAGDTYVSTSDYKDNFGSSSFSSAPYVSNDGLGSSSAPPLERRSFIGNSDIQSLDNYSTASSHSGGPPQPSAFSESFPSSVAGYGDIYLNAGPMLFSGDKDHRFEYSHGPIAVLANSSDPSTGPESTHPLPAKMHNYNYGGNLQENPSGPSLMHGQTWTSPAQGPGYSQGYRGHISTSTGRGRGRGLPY
Phosphatidylinositol 4,5-bisphosphate 3-kinase catalytic subunit alpha isoform (Homo sapiens), P42336 [E542K], sequence (P42336 whole entry E542K, canonical isoform): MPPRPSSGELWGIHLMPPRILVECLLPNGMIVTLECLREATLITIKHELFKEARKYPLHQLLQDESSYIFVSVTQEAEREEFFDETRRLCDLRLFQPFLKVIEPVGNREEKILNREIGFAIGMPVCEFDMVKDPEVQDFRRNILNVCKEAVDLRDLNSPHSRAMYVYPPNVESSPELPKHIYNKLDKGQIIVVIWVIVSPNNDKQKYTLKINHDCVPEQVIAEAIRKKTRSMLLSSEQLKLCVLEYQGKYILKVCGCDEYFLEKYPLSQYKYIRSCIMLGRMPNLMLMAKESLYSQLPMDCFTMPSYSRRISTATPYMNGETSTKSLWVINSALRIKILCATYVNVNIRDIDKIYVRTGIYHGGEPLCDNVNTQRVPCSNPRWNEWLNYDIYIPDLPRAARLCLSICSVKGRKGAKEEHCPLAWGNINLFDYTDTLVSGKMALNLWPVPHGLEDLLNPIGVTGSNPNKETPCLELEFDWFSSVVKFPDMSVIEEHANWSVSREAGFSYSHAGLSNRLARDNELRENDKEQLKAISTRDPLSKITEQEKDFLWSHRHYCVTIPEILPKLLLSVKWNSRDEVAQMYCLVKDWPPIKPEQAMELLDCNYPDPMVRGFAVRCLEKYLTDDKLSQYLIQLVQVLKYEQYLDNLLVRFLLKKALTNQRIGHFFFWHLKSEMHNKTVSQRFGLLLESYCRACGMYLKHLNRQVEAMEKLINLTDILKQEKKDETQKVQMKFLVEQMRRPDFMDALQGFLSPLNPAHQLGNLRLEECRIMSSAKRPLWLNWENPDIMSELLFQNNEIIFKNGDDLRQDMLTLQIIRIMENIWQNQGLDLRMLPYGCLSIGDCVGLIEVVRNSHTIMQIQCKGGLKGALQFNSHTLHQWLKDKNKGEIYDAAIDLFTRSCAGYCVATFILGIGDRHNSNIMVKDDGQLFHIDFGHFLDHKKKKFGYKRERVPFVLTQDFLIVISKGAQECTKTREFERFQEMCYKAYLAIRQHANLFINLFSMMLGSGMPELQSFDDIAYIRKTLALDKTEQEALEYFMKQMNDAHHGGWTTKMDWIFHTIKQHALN
Activin receptor type-1 (Homo sapiens), sequence (Q04771 whole entry): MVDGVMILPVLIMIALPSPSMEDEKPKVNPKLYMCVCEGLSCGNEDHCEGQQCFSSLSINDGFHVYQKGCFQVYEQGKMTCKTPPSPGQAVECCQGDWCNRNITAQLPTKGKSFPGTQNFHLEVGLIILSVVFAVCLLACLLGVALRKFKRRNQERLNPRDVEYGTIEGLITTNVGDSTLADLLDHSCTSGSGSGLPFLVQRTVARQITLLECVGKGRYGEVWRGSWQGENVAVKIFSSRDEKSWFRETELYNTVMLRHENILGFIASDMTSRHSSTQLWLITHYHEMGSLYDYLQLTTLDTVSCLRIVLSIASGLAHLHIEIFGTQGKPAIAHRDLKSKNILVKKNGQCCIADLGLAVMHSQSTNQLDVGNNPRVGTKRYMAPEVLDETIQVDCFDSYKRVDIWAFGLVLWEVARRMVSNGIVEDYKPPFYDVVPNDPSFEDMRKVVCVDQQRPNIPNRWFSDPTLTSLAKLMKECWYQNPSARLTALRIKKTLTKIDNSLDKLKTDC
Receptor-type tyrosine-protein kinase FLT3 (Homo sapiens), P36888 [UNDEFINED MUTATION], sequence (P36888 whole entry, looked up, change not shown): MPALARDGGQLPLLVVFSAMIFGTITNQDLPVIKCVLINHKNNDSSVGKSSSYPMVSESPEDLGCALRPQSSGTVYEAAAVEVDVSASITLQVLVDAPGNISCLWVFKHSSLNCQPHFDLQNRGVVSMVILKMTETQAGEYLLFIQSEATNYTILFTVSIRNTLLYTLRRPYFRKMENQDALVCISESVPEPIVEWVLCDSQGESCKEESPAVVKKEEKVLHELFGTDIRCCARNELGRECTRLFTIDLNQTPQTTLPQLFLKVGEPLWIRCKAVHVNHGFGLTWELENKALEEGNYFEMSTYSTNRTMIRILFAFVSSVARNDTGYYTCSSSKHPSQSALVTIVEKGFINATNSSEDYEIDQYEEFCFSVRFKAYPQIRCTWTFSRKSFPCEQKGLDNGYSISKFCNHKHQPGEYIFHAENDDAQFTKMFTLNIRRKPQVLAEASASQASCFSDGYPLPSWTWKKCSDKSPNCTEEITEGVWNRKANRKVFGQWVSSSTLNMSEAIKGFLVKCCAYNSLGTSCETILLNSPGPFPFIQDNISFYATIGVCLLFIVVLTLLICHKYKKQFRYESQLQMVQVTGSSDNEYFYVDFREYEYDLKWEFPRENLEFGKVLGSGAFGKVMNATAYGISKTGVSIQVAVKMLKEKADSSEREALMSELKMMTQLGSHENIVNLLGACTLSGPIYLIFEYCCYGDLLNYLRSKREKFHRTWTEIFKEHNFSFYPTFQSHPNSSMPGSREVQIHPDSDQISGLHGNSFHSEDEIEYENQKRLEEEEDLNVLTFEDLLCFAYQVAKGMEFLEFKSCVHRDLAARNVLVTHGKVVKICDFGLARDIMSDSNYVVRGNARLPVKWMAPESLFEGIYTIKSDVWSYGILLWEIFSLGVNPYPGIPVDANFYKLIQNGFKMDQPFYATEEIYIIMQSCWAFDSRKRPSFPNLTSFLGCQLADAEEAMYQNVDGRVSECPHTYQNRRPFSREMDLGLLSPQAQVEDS
Aurora kinase B, sequence (Q96GD4 whole entry): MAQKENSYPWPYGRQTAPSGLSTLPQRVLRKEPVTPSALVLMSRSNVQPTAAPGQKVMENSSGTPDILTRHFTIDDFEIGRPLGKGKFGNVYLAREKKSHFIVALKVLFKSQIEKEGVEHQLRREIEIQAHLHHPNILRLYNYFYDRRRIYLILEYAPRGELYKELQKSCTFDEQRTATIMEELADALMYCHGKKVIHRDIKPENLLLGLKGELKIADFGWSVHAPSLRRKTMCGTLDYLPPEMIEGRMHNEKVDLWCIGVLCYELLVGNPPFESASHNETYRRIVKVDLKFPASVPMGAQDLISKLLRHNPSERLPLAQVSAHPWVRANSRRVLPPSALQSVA

Turning to `CN1C(=O)c2sccc2N(C)c2nc(Nc3ccc(S(N)(=O)=O)cc3)ncc21`, the IC50 in data set [1] turned out to be 0.0279 µM; in data set [3], 0.0796 µM; in data set [16], 0.378 µM. Moreover, the Activity worked out at 100% in data set [2]; 48% in [4]; 92% in data set [5]; 92% in [6]; 97% in [7]; 92% in data set [8]. Also, the Activity in data set [9] was 84%; in data set [10] it was 84%; in [11], 91%; in data set [12] it was 100%; in data set [13] it was 91%; in data set [17], 81%. Moreover, the Activity in [19] is 67%; in data set [20] it was 90%; on Aurora kinase B, 3.4%; in data set [21], 65%; in [22], 100%. For the same compound, the inhibition result in the data set on Mus musculus [14] is “Active”. In addition, the result with Mus musculus [15] was Active. Besides, the bioavailability in [18] was found to be 39.5%.
